From ChEMBL document CHEMBL4043075, “Development of Fluorinated Analogues of Perhexiline with Improved Pharmacokinetic Properties and Retained Efficacy” (J Med Chem, 2017)
Blank lines part the entries; values can stand above or below the molecule they belong to. The source made the active and inactive calls. The calls are words filed in the database; no cut-off is given here.

Columns and labels:
[1] = target: T1, Carnitine O-palmitoyltransferase 1, muscle isoform (Rattus norvegicus, UniProt Q63704); assay: Inhibition of Wistar rat heart mitochondrial CPT-1 assessed as reduction in conversion of palmitoyl CoA and L-carnitine into palmitoylcarnitine preincubated for 3 mins followed by L-carnitine and palmitoyl CoA addition measured for 3.5 mins by spectrophotometric analysis
T1 sequence (Q63704 whole entry): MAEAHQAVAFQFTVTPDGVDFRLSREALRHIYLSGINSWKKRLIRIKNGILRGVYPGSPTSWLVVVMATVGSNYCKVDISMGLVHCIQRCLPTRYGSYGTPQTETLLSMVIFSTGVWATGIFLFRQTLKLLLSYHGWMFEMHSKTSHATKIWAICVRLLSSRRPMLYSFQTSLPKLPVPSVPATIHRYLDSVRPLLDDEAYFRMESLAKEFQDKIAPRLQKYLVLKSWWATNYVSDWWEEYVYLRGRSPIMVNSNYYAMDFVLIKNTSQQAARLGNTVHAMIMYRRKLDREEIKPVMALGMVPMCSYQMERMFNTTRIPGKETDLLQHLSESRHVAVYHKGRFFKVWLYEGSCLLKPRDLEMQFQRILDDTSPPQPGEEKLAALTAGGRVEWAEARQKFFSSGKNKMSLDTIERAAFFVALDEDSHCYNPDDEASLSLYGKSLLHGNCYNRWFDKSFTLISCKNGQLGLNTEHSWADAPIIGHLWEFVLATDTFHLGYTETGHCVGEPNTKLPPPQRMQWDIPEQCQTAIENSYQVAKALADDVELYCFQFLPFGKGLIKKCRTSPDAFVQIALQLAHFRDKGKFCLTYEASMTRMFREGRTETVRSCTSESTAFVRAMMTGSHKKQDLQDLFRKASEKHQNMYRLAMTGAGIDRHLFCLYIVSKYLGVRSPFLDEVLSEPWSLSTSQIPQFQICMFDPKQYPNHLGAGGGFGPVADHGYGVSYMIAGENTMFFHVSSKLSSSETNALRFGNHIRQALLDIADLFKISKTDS

[2] = Half life in human liver microsomes at 3 uM up to 45 mins in presence of NADPH by LC-MS/MS analysis; assay type: ADME, microsome
[3] = Half life in Sprague-Dawley rat liver microsomes at 3 uM up to 45 mins in presence of NADPH by LC-MS/MS analysis; assay type: ADME, microsome
[4] = Stability of the compound in pH 7.4 PBS buffer at 37 degC after 1 hr; assay type: physicochemical; conditions: pH 7.4, 1 h
Procedure, shortened: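 Compound incubated 1 h in pH 7.4 PBS at 37 °C, then checked for decomposition.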

CYP2D6 = CYP2D6 (Homo sapiens, UniProt P10635); assay: Drug metabolism assessed as human CYP2D6-mediated compound degradation by measuring half life at 5 uM up to 45 mins in presence of NADPH by LC-MS/MS analysis; assay type: ADME
Sequence of CYP2D6 (P10635 whole entry): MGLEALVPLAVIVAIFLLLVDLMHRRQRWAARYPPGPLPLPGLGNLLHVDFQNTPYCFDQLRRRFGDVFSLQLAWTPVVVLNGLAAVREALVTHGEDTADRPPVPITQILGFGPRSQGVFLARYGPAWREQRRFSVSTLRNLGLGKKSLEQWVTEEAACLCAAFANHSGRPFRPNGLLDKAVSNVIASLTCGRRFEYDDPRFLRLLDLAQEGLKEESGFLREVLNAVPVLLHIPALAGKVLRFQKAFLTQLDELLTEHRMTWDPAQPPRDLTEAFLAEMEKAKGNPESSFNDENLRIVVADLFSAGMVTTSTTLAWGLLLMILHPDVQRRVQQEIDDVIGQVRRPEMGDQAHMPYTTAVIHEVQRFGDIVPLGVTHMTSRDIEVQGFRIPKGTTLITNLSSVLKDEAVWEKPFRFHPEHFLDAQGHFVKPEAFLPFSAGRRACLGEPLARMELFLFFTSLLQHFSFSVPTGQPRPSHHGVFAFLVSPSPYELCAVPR

[5] = Plasma concentration in Sprague-Dawley rat at 10 mg/kg, po administered via gavage every 24 hrs measured at 2 hrs post last dose by LC-MS/MS analysis; assay type: ADME, organism-based
Procedure, shortened: (§1)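 Male Sprague-Dawley rats, daily oral dosing at 10 mg/kg. Plasma sampled at 1, 2, 4, 8 and 24 h after dosing, n = 3 per timepoint. Myocardium measured at 1 and 8 h. Myocardium:plasma ratio taken from drug concentration.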

[6] = Plasma concentration in Sprague-Dawley rat at 10 mg/kg, po administered via gavage every 24 hrs measured at 1 hr post dose by LC-MS/MS analysis; assay type: ADME, organism-based; procedure, shortened: as §1
[7] = Plasma concentration in BALB/c mouse at 10 mg/kg, po administered via gavage every 24 hrs for 7 days measured 4 hrs post last dose by LC-MS/MS analysis; assay type: ADME, organism-based
Procedure, shortened: (§2)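 Male BALB/c mice, daily oral gavage at 10 mg/kg. Plasma and myocardium sampled 1, 4, 8 and 24 h after dosing, n = 3 per timepoint. […] Myocardium:plasma ratios taken from drug concentration or from AUC. Student's t-test used.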

[8] = Ratio of drug level in myocardium to plasma in BALB/c mouse at 10 mg/kg, po administered via gavage every 24 hrs for 7 days measured 8 hrs post last dose by LC-MS/MS analysis; assay type: ADME, organism-based; conditions: myocardium and plasma; procedure, shortened: as §2
[9] = Drug uptake in BALB/c mouse myocardium at 10 mg/kg, po administered via gavage every 24 hrs for 7 days measured 1 hr post last dose by LC-MS/MS analysis; assay type: ADME, organism-based; conditions: read-out: Drug uptake; procedure, shortened: as §2
[10] = Ratio of drug level in myocardium to plasma in BALB/c mouse at 10 mg/kg, po administered via gavage every 24 hrs for 7 days measured 1 hr post last dose by LC-MS/MS analysis; assay type: ADME, organism-based; conditions: myocardium and plasma; procedure, shortened: as §2
[11] = Ratio of AUC (0 to 24 hrs) in myocardium to plasma in BALB/c mouse at 10 mg/kg, po administered via gavage every 24 hrs for 7 days measured post last dose by LC-MS/MS analysis; assay type: ADME, organism-based; conditions: myocardium and plasma, read-out: Ratio AUC; procedure, shortened: as §2
[12] = Plasma concentration in BALB/c mouse at 10 mg/kg, po administered via gavage every 24 hrs for 7 days measured 8 hrs post last dose by LC-MS/MS analysis; assay type: ADME, organism-based; procedure, shortened: as §2
[13] = Ratio of drug level in myocardium to plasma in Sprague-Dawley rat at 10 mg/kg, po administered via gavage every 24 hrs measured at 1 hr post dose by LC-MS/MS analysis; assay type: ADME, organism-based; conditions: myocardium and plasma; procedure, shortened: as §1
[14] = AUC (0 to 24 hrs) in BALB/c mouse myocardium at 10 mg/kg, po administered via gavage every 24 hrs for 7 days measured post last dose by LC-MS/MS analysis; assay type: ADME, organism-based; design: time < 24 hr, dose 10 mg/kg, route oral; procedure, shortened: as §2
Heart [15] = assay: Cardioprotective activity in Langendorff perfused C57BL/6 mouse heart perfused for 30 mins in presence of high fat; assay type: functional, tissue-based
[16] = Drug uptake in Sprague-Dawley rat myocardium at 10 mg/kg, po administered via gavage every 24 hrs measured at 8 hrs post last dose by LC-MS/MS analysis; assay type: ADME, organism-based; conditions: read-out: Drug uptake; procedure, shortened: as §1
[17] = Drug uptake in Sprague-Dawley rat myocardium at 10 mg/kg, po administered via gavage every 24 hrs measured at 1 hr post last dose by LC-MS/MS analysis; assay type: ADME, organism-based; conditions: read-out: Drug uptake; procedure, shortened: as §1
[18] = Plasma concentration in Sprague-Dawley rat at 10 mg/kg, po administered via gavage every 24 hrs measured at 8 hrs post last dose by LC-MS/MS analysis; assay type: ADME, organism-based; procedure, shortened: as §1
[19] = AUC (0 to 24 hrs) in BALB/c mouse plasma at 10 mg/kg, po administered via gavage every 24 hrs for 7 days measured post last dose by LC-MS/MS analysis; assay type: ADME, organism-based; design: dose 10 mg/kg, time < 24 hr, route oral; procedure, shortened: as §2
[20] = Ratio of drug level in myocardium to plasma in Sprague-Dawley rat at 10 mg/kg, po administered via gavage every 24 hrs measured at 8 hrs post dose by LC-MS/MS analysis; assay type: ADME, organism-based; conditions: myocardium and plasma; procedure, shortened: as §1
[21] = Drug uptake in BALB/c mouse myocardium at 10 mg/kg, po administered via gavage every 24 hrs for 7 days measured 8 hrs post last dose by LC-MS/MS analysis; assay type: ADME, organism-based; conditions: read-out: Drug uptake; procedure, shortened: as §2
[22] = Plasma concentration in Sprague-Dawley rat at 10 mg/kg, po administered via gavage every 24 hrs measured at 4 hrs post last dose by LC-MS/MS analysis; assay type: ADME, organism-based; procedure, shortened: as §1
[23] = Drug uptake in BALB/c mouse myocardium at 10 mg/kg, po administered via gavage every 24 hrs for 7 days measured 4 hrs post last dose by LC-MS/MS analysis; assay type: ADME, organism-based; conditions: read-out: Drug uptake; procedure, shortened: as §2
Heart [24] = assay: Cardioprotective activity in Langendorff perfused C57BL/6 mouse heart assessed as increase in cardiac contractility at 10 uM perfused for 30 mins in presence of high fat relative to control; assay type: functional
Procedure, shortened: (§3)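 Isolated C57BL/6 hearts (25-30 g) retrogradely perfused at constant 80 mmHg, 37 °C, 95% O2/5% CO2, with modified Krebs containing 1.2 mM sodium palmitate conjugated to 3% BSA. After 10 min stabilisation, 30 min perfusion with control buffer or compound at 2 or 10 µM. LVdP/dt max and min derived from LV pressure over 40 min; mean ± SEM, n = 12-19, 1-way ANOVA with Bonferroni.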

[25] = Ratio of drug level in myocardium to plasma in BALB/c mouse at 10 mg/kg, po administered via gavage every 24 hrs for 7 days measured 4 hrs post last dose by LC-MS/MS analysis; assay type: ADME, organism-based; conditions: myocardium and plasma; procedure, shortened: as §2
[26] = Plasma concentration in BALB/c mouse at 10 mg/kg, po administered via gavage every 24 hrs for 7 days measured at 1 hr post last dose by LC-MS/MS analysis; assay type: ADME, organism-based; procedure, shortened: as §2
Heart [27] = assay: Cardioprotective activity against Langendorff perfused C57BL/6 mouse heart assessed as lusitropic effect at 10 uM measured for 40 mins reperfusion period in presence of high fat; assay type: functional, tissue-based; procedure, shortened: as §3
Heart [28] = assay: Cardioprotective activity in Langendorff perfused C57BL/6 mouse heart assessed as increase in cardiac relaxation at 10 uM perfused for 30 mins in presence of high fat relative to control; assay type: functional; procedure, shortened: as §3

- Stability [4]: Unstable
- half-life at 5 µM (CYP2D6): 16 min
- half-life at 3 µM [2]: 65 min
- half-life at 3 µM [3]: 11 min
Compound: FC1CCC(C(CC2CCCCN2)C2CCCCC2)CC1 (stereo unspecified)

- Stability [4]: Stable
- half-life at 3 µM [2]: 51 min
- half-life at 3 µM [3]: 7 min
Compound: C1CCC(CC(C2CCCC2)C2CCC2)NC1 (stereo unspecified)

- Stability [4]: Unstable
Compound: FC1CCC(C(CC2CCCCN2)C2CCC(F)CC2)CC1 (stereo unspecified)

- Stability [4]: Stable
- half-life at 3 µM [2]: 27 min
- half-life at 3 µM [3]: 3 min
Compound: C1CCC(CC(C2CCCC2)C2CC2)NC1 (stereo unspecified)

More lines, now with the values behind:

Compound: C1CCC(C(CC2CCCCN2)C2CCCCC2)CC1.O=C(O)/C=C\C(=O)O (stereo unspecified) [PERHEXILINE MALEATE]
- IC50 [1]: 32 µM
- half-life at 3 µM [2]: 98 min
- half-life at 3 µM [3]: 10 min

Compound: FC1(F)CCC(C(CC2CCCCN2)C2CCCCC2)CC1 (stereo unspecified)
- concentration at 2 h [5]: 375 ng/mL
- concentration at 1 h [6]: 386 ng/mL
- IC50 [1]: 45 µM
- concentration at 4 h [7]: 172 ng/mL
- Stability [4]: Stable
- Kp at 8 h [8]: 9.5
- concentration at 1 h [9]: 3730 ng/mL
- Kp at 1 h [10]: 10.7
- Kp [11]: 8.6
- concentration at 8 h [12]: 192 ng/mL
- Kp at 1 h [13]: 15.3
- AUC at 24 h [14]: 32400 ng·h/mL
- Activity (Heart [15]): Dose-dependent effect
- concentration at 8 h [16]: 1290 ng/mL
- concentration at 1 h [17]: 5910 ng/mL
- concentration at 8 h [18]: 179 ng/mL
- AUC at 24 h [19]: 3760 ng·h/mL
- Kp at 8 h [20]: 7.2
- concentration at 8 h [21]: 1830 ng/mL
- concentration at 4 h [22]: 297 ng/mL
- concentration at 4 h [23]: 1880 ng/mL
- fold change (FC) (Heart [24]): 1.8
- Kp at 4 h [25]: 10.9
- concentration at 1 h [26]: 346 ng/mL
- half-life at 5 µM (CYP2D6): 104 min
- Activity (Heart [27]): Active
- half-life at 3 µM [2]: > 500 min
- half-life at 3 µM [3]: 72 min
- fold change (FC) (Heart [28]): 2.7

Compound: C1CCC(CC(C2CCCC2)C2CCCC2)NC1 (stereo unspecified)
- IC50 [1]: 19 µM
- Stability [4]: Stable
- half-life at 3 µM [2]: 50 min
- half-life at 3 µM [3]: 14 min

Compound: C1CCC(C(CC2CCCCN2)C2CCC2)CC1 (stereo unspecified)
- Stability [4]: Stable
- half-life at 3 µM [2]: > 200 min
- half-life at 3 µM [3]: 10 min

Compound: Fc1ccc(C(CC2CCCCN2)C2CCCCC2)cc1 (stereo unspecified)
- Stability [4]: Stable
- half-life at 3 µM [2]: 79 min
- half-life at 3 µM [3]: 7 min

Compound: CC1(C)CCC(C(CC2CCCCN2)C2CCCCC2)CC1 (stereo unspecified)
- Stability [4]: Stable
- half-life at 3 µM [2]: 77 min
- half-life at 3 µM [3]: 20 min
